Data taken from article PMC5197073 (Theranostics, 2017).

Legend:
[1] = Intratumoral drug concentration and distribution by MALDI-MSI in C26 tumors; format: in vivo, mouse; conditions: for intratumoral drug distribution (MALDI-MSI): C26 tumors, 100 mg/kg p.o. for two weeks
[2] = Intratumoral drug concentration and distribution by MALDI-MSI in C38 tumors; format: in vivo, mouse; conditions: 100 mg/kg p.o. for two weeks
[3] = tested on: C38 mouse colorectal carcinoma; experiment: In vivo growth inhibition of s.c. C38 tumors; conditions: C57Bl/6 mice, 100 mg/kg p.o. 5 times a week for two weeks; vs vehicle; P=0.0048
In short: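 C38 fragments, kept by serial s.c. passage, cut into 5×5×5 mm cubes and implanted into the backs of anaesthetised 8-week-old female C57Bl/6 mice. Dosing started on day 13, once daily by feeding tube, 5 days/week. Vehicle was 2% carboxymethylcellulose with 2 mg/mL methyl-4-hydroxybenzoate, also given to controls. Calipers were used three times weekly, with volume = length × width² × π/6.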

C38 tumors = experiment: Microvessel areas; format: in vivo, mouse; conditions: C38 model, 100 mg/kg p.o. for two weeks; P<0.03
[4] = tested on: C38 mouse colorectal carcinoma; conditions: C57Bl/6 mice; previously published study; ref [38]; cited from earlier work
C26 tumors = experiment: Intratumoral hypoxia; format: in vivo, mouse; conditions: C26 model, 100 mg/kg p.o. for two weeks; P=0.0152
desmin = experiment: Pericyte desmin expression in C26 tumors; format: in vivo, mouse; conditions: C26 model, 100 mg/kg p.o. for two weeks; sunitinib P=0.0135, motesanib P<0.05
PDGFRβ = conditions: ref [18]; cited from earlier work

| Structure (SMILES) | intratumoral drug distribution (MALDI-MSI) [1] | intratumoral drug distribution (MALDI-MSI) [2] | C38 tumor growth inhibition [3] | intratumoral microvessel areas (antivascular/antiangiogenic effect) (C38 tumors) | intratumoral drug concentration vs untreated controls ([2]; P=0.0006) | intratumoral vatalanib concentration ([2]; C57Bl/6 mice, P=0.0025 vs C26) [µmol/mL] | C38 tumor burdens [4] | rank of intratumoral concentration among the five RTKIs ([1]; mouse, in vivo, po, 100 mg/kg) | intratumoral hypoxia (C26 tumors) | pericyte desmin expression (desmin) | IC50 value against PDGFRβ, rank among the tested RTKIs (PDGFRβ) |
| --- | --- | --- | --- | --- | --- | --- | --- | --- | --- | --- | --- |
| CNC(=O)c1cc(Oc2ccc(NC(=O)Nc3ccc(Cl)c(C(F)(F)F)c3)cc2)ccn1 [sorafenib] | Only traces | trace-level | no significant tumor growth inhibitory | no significant |  |  |  |  |  |  |  |
| Clc1ccc(Nc2nnc(Cc3ccncc3)c3ccccc23)cc1 [vatalanib] | Only traces | well-distributed | robust and significant growth-inhibitory effect | significant decrease | significantly higher | 0.116 | significantly decreased |  |  |  |  |
| Cc1ccc(Nc2nccc(N(C)c3ccc4c(C)n(C)nc4c3)n2)cc1S(N)(=O)=O [pazopanib] | inhomogeneous | trace-level | no significant tumor growth inhibitory | no significant |  |  |  |  |  |  |  |
| CCN(CC)CCNC(=O)c1c(C)[nH]c(/C=C2\C(=O)Nc3ccc(F)cc32)c1C [sunitinib] | homogeneously distributed | well-distributed | significant antitumor | significant |  |  |  | highest values | significantly increased | suppressed | lowest IC50 value |
| CC1(C)CNc2cc(NC(=O)c3cccnc3NCc3ccncc3)ccc21 [motesanib] | inhomogeneous | trace-level | no significant tumor growth inhibitory | no significant |  |  |  |  |  | significantly decreased |  |
